From ChEMBL document CHEMBL4316634, “Immunomodulatory Biscembranoids and Assignment of Their Relative and Absolute Configurations: Data Set Modulation in the Density Functional Theory/Nuclear Magnetic Resonance Approach” (J Nat Prod, 2019)
Active and inactive are the calls of the source. The rule behind the calls is not given here.

Tests used:
[1] = test system: Splenocyte; experiment: Immunomodulatory activity in C57BL/6 mouse splenocytes assessed as increase in CD4+/CD8+ cells ratio at 3 uM incubated for 24 hrs by flow cytometric analysis; format: functional, cell-based
Method in brief: (§1)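 C57BL/6 splenocytes given compounds at 3 μM for 24 h under Con A-induced activation, with Con A (5 μg/mL) as positive control. Cells were stained with PE-CD3, FITC-CD4 and Percp/cy5.5-CD8. CD3+, CD4+ and CD8+ percentages were measured by flow cytometry, and the CD4+/CD8+ ratio was derived from them. Values are mean ± SD, n = 3.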

[2] = test system: Splenocyte; experiment: Cytotoxicity in C57BL/6 mouse splenocytes assessed as effect on cell viability at 3 uM by FACScan flow cytometry; format: cell-based
Method in brief: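 Splenocytes at 2 × 10^6 cell/mL from C57BL/6 mice exposed to compounds at 3 μM for 24 h, with Con A (5 μg/mL) as positive control. Cells were then collected, washed in PBS and read at once by flow cytometry for apoptosis.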

[3] = test system: Splenocyte; experiment: Immunomodulatory activity in C57BL/6 mouse splenocytes assessed as reduction in CD4+/CD8+ cells ratio at 3 uM incubated for 24 hrs by flow cytometric analysis; format: functional, cell-based; method in brief: as §1
[4] = test system: Splenocyte; experiment: Immunomodulatory activity in C57BL/6 mouse splenocytes assessed as induction of CD3+ T cells proliferation at 3 uM incubated for 24 hrs by flow cytometric analysis; format: functional, cell-based; method in brief: as §1

| Structure (SMILES) | Activity [1] | Activity [2] | Activity [3] | Activity [4] |
| --- | --- | --- | --- | --- |
| CC(=O)O[C@H]1C/C(C)=C/CC[C@H](C)CC(=O)C[C@@]23C(=O)O[C@@H]([C@@H]1C(C)C)[C@@H]2CC(C)=C1CCC2=CCC[C@@](C)(OC2=O)[C@@H](O)CC/C(C)=C/[C@@H]13 | Active | Non-Toxic |  |  |
| CC(=O)O[C@H]1C/C(C)=C/CC[C@H](C)CC(=O)C[C@@]23C(=O)O[C@@H]([C@@H]1C(C)C)[C@@H]2CC(C)=C1CCC2=CCC[C@@](C)(OC2=O)[C@@H](O)CC/C(C)=C\[C@@H]13 |  | Non-Toxic |  |  |
| CC(=O)O[C@H]1C/C(C)=C/CC/C(C)=C\C(=O)C[C@@]23C(=O)O[C@@H]([C@@H]1C(C)C)[C@@H]2CC(C)=C1CCC2=CCC[C@@](C)(OC2=O)[C@@H](O)CC/C(C)=C\[C@@H]13 |  | Non-Toxic | Active |  |
| CC(=O)O[C@H]1C/C(C)=C/C/C=C(/C)CC(=O)C[C@@]23C(=O)O[C@@H]([C@@H]1C(C)C)[C@@H]2CC(C)=C1CCC2=CCC[C@@](C)(OC2=O)[C@@H](O)CC/C(C)=C/[C@@H]13 |  | Non-Toxic |  | Active |
| CC(=O)O[C@H]1C/C(C)=C/CC/C(C)=C/C(=O)C[C@@]23C(=O)O[C@@H]([C@@H]1C(C)C)[C@@H]2CC(C)=C1CCC2=CCC[C@@](C)(OC2=O)[C@@H](O)CC/C(C)=C/[C@@H]13 | Active | Non-Toxic |  | Active |
| CC1=C2CCC3=CCC[C@@](C)(OC3=O)[C@@H](O)CC/C(C)=C/[C@@H]2[C@]23CC(=O)C[C@@H](C)CC/C=C(\C)CC(=O)[C@@H](C(C)C)[C@H](OC2=O)[C@@H]3C1 |  | Non-Toxic |  |  |
| CC(=O)O[C@H]1C/C(C)=C/CC/C(C)=C\C(=O)C[C@@]23C(=O)O[C@@H]([C@@H]1C(C)C)[C@@H]2CC(C)=C1CCC2=CCC[C@@](C)(OC2=O)[C@@H](O)CC/C(C)=C/[C@@H]13 |  | Non-Toxic |  |  |
